# Experimental data from the array DNA melting data of Ke et al. (doi:10.1101/2024.01.08.574731).
# Tests used:
# [1] = melting temperature; fluorescence melt of hairpins on a sequencing array, two-state fit, raised by 9.35 °C to match UV melts; details: sodium 0.088 M
# In short: (§1)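 Folding enthalpy and melting temperature come from bootstrapped two-state fits to Cy3 fluorescence of library hairpins carrying annealed Cy3 and quencher oligos on a sequenced MiSeq flow cell. Imaging was done in 50 mM Na-HEPES pH 8.0, 25 mM NaCl, stepping by 2.5 °C up to 60 °C, and signals were normalised to pre-quench Cy3 and to control constructs. Results of four replicates were combined by inverse variance, and fitted temperatures were raised by 9.35 °C to match UV melts.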
# [2] = folding enthalpy; higher = less favourable; fluorescence melt of hairpins on a sequencing array, two-state fit; details: sodium 0.088 M
# In short: as §1
Sequence,Tm [1] [°C],folding enthalpy [2] [kJ/mol]
GTAATTGGAAACGATTAC (((((.(....).))))),38.1,-136
GTACAACGAAAGTTTAC (((.(((....)))))),27.8,-47.9
GTACAAGCGAAAGCTTAC (((..(((....)))))),28.4,-46.8
GTACAAGGAAACTCGTAC ((((.((....)).)))),29.1,-92
GTACACGAAAGTGATTAC ((((((....)))..))),27.4,-61.1
GTACACGAAAGTGCTAC ((((((....))).))),39.9,-66.4
GTACACGAAAGTGGATAC ((((((....)))..))),34.5,-49.5
GTACACGAAAGTGTCTAC ((((((....)))..))),35.8,-44.4
GTACACGAAAGTGTTAC ((((((....))).))),42.5,-54
GTACACGAAAGTGTTTAC ((((((....)))..))),29,-38.9
GTACATGAAAATGTAC ((((((....)))))),51.2,-142
GTACCACGAAAGTGTTAC (((.(((....))).))),39.2,-101
GTACCAGGAAACCAGTAC ((((..(....)..)))),24.9,-47.8
GTACCCGAAAGGGATTAC ((((((....)))..))),25.7,-38.8
GTACCCGAAAGGGGCTAC ((((((....)))..))),41.4,-60
GTACCCGAAAGGGGGTAC ((((((....)))..))),49.6,-75.6
GTACCCGAAAGGGTATAC ((((((....)))..))),49.4,-43.5
GTACCCGCGAAAGCGTAC (((..(((....)))))),25.7,-33.7
GTACCGGAAACGGTAC ((((((....)))))),64.7,-153
GTACCGGGAAACCGACAC ((..(((....)))..)),22.9,-35.2
GTACCGGGAAACCGGTAC (((((((....))))))),68.3,-122
GTACCTGGAAACAGGTAC (((((((....))))))),61.9,-175
GTACCTGGAAACGGGTAC (((((.(....).))))),50.4,-175

Sequence,Tm [1] [°C],folding enthalpy [2] [kJ/mol]
GTACGACGAAAGTCATAC (((.(((....))).))),39.4,-79.5
GTACGAGAAATCGTAC ((((((....)))))),54.3,-160
GTACGAGGAAACCCGTAC (((((.(....).))))),46.5,-129
GTACGCCCGAAAGGGTAC (((..(((....)))))),33.2,-47.7
GTACGCCGAAAGGCATAC (((.(((....))).))),44.7,-68.4
GTACGCGAAAGCGCTAC ((((((....))).))),42.2,-55.4
GTACGCGAAAGCGGTTAC ((((((....)))..))),32.7,-34.8
GTACGGGCGAAAGCCTAC (((..(((....)))))),30,-34.8
GTACGTCGAAAGACTAC (((.(((....)))))),41,-91.5
GTACGTGGAAACACACAC ((..(((....)))..)),27.4,-45
GTACGTGGAAACACATAC (((.(((....))).))),32.7,-92.4
GTACGTGGAAACGCGTAC (((((.(....).))))),52.7,-135
GTACTAGGAAACTAGTGC (.(((((....))))).),42.8,-113
GTACTAGGAAACTGGTAC ((((.((....)).)))),42.2,-131
GTACTCACGAAAGTGTAC (((..(((....)))))),31.9,-46
GTACTCGAAAGAGGATAC ((((((....)))..))),28.5,-55.4
GTACTCGAAAGAGGTTAC ((((((....)))..))),26.6,-35.4
GTACTCGAAAGAGTTTAC ((((((....)))..))),30,-39
GTACTGACGAAAGTCTAC (((..(((....)))))),21.8,-27.8
GTACTGCGAAAGCAATAC (((.(((....))).))),37.4,-90.5
GTACTGCGAAAGCATTAC (((.(((....))).))),41.7,-94.3
GTACTGGCGAAAGCCTAC (((..(((....)))))),26.3,-46.2
GTACTGGGAAACCAGTGC (.(((((....))))).),50.2,-94.7

Sequence,Tm [1] [°C],folding enthalpy [2] [kJ/mol]
GTACTTCGAAAGAATTAC (((.(((....))).))),32.2,-77.7
GTAGAACCGAAAGGTTAC (((..(((....)))))),32.5,-55.6
GTAGAACGAAAGTTGTAC (((.(((....))).))),42.8,-133
GTAGAAGGAAACCTCTAC (((((.(....).))))),33.4,-75.9
GTAGAAGGAAACTTCTGC (.(((((....))))).),39,-96.6
GTAGACCGAAAGGTATAC (((.(((....))).))),51.7,-151
GTAGACCGAAAGGTTTAC (((.(((....))).))),48.5,-117
GTAGACGAAAGTCACTAC ((((((....)))..))),41.1,-59.3
GTAGACGAAAGTCAGTAC ((((((....)))..))),28.6,-38.5
GTAGACGAAAGTCCTAC ((((((....))).))),36.4,-82.6
GTAGACGAAAGTCGGTAC ((((((....)))..))),34.6,-49.3
GTAGACGAAAGTCGTAC ((((((....))).))),49.9,-99
GTAGACGGAAACATCTAC (((((.(....).))))),31,-87.7
GTAGACGGAAACGTCTGC (.(((((....))))).),55.1,-103
GTAGAGGAAACTCTAC ((((((....)))))),49.1,-106
GTAGAGTCGAAAGACTAC (((..(((....)))))),35.1,-45.3
GTAGATGGAAACACCTAC ((((.((....)).)))),32.9,-87.6
GTAGCACCGAAAGGTTAC (((..(((....)))))),29.2,-35.6
GTAGCACGAAAGTGGTAC (((.(((....))).))),60.9,-141
GTAGCCCGAAAGGGATAC (((.(((....))).))),64.3,-141
GTAGCCCGAAAGGGTAC (((.(((....)))))),48.6,-73.9
GTAGCCGAAAGGCGCTAC ((((((....)))..))),42.8,-39
